Structures are written as SMILES.

The target of data set [1] is T1, Tyrosinase (Agaricus bisporus, UniProt O42713).
T1 sequence (O42713 whole entry): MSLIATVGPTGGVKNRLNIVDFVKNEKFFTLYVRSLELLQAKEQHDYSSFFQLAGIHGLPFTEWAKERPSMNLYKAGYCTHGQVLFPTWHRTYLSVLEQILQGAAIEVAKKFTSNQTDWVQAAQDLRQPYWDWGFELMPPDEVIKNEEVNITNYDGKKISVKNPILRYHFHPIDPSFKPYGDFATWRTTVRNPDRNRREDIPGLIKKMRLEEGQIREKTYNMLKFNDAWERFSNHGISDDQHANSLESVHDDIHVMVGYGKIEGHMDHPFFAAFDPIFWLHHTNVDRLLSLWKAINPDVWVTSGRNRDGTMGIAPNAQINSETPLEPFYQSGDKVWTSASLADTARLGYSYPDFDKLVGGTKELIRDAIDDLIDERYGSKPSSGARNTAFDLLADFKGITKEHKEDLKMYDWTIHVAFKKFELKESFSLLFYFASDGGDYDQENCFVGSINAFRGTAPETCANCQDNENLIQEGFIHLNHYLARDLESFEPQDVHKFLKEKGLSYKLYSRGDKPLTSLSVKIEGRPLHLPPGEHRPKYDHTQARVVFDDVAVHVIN
Description: Inhibition of mashroom tyrosinase assessed as oxidation of L-DOPA by spectrophotometry. The essentials: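 Mushroom tyrosinase diphenolase activity with L-DOPA as substrate. Compounds dissolved in DMSO and diluted with phosphate buffer pH 6.8, final DMSO 2.0%. Thirty units of enzyme pre-incubated with compound in 50 mM phosphate buffer (pH 6.8) for 10 min at 25 °C. Triplicate per concentration. IC50 interpolated from log concentration–inhibition curves (at least eight points), mean of three experiments.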

Data set [2] deals with T1, Tyrosinase. Description: Inhibition of mushroom tyrosinase assessed as oxidation of L-DOPA by Lineweaver-Burke plot analysis. The procedure, abridged:
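Kinetics use the same pre-incubation (10 min, 25 °C, 50 mM phosphate pH 6.8) and measurement time as the IC50 assay, with three inhibitor concentrations per compound including zero and L-DOPA varied. Initial velocity taken from absorbance change over time. Lineweaver–Burk plots were drawn, and KI was obtained from a secondary plot of intercept versus inhibitor concentration.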

Data set [3] concerns Mus musculus. Description: Toxicity in mouse at 1600 mg/kg/day, po measured for 20 days. Also noted: route oral. Conditions: in vivo, 480 h. It counts as organism-based. The essentials: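 Ten specific-pathogen-free mice, 4 weeks old, acclimated for one week at 20 ± 2 °C and 50 ± 10% relative humidity, weighing 20 ± 2 g. Mice were fasted 4 h, then given a single oral gavage in carboxymethyl cellulose (10 ml/kg; dosing solution 160 mg/ml). Vehicle served as negative control. Clinical signs and mortality were followed 20 days, then organs were examined at autopsy.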

Consider `COC(=O)CNC(=O)COc1ccc(C=O)cc1`, for which the IC50 (usually the concentration that inhibits the measured activity by half) in data set [1] stood at 170 µM. The Ki (in general, the dissociation constant of the complex between target and ligand, obtained from inhibition or displacement) in data set [2] was found to be 117 µM.

Turning to `CCC(C)C(NC(=O)COc1ccc(C=O)cc1)C(=O)OC` (stereo not drawn), the IC50 in data set [1] turned out to be 460 µM.

As to `COC(=O)C(Cc1c[nH]c2ccccc12)NC(=O)COc1ccc(C=O)cc1` (stereo not drawn), in data set [1], the IC50 turned out to be 110 µM. Also, the Ki in data set [2] was 54 µM.

As to `COC(=O)C(Cc1ccc(O)cc1)NC(=O)COc1ccc(C=O)cc1` (stereo not drawn), the IC50 in data set [1] worked out at 220 µM.

With `COC(=O)C(C)NC(=O)COc1ccc(C=O)cc1` (stereo not drawn), the IC50 in data set [1] came to 160 µM. In data set [2], the Ki worked out at 125 µM.

On to `COC(=O)C(CCSC)NC(=O)COc1ccc(C=O)cc1` (stereo not drawn), for which, in data set [1], the IC50 is 400 µM.

For `COC(=O)C1CCCN1C(=O)COc1ccc(C=O)cc1` (stereo not drawn), in data set [1], the IC50 was found to be 760 µM.

For `COC(=O)C(Cc1ccccc1)NC(=O)COc1ccc(C=O)cc1` (stereo not drawn), the IC50 in data set [1] was 480 µM.

In the case of `COC(=O)C(CC(C)C)NC(=O)COc1ccc(C=O)cc1` (stereo not drawn), the IC50 in data set [1] was 1650 µM.

Take `O=Cc1ccc(OCCOC(=O)CCC(=O)O)cc1`: the IC50 in data set [1] is 620 µM.

With `O=Cc1ccc(OCC2CO2)cc1` (stereo not drawn), in data set [1], the IC50 is 590 µM.

With `O=Cc1ccc(OCOC(CO)CO)cc1`, the IC50 in data set [1] was found to be 270 µM.

Regarding `COCC(O)COc1ccc(C=O)cc1` (stereo not drawn), in data set [1], the IC50 is 750 µM.

For the compound `O=Cc1ccc(OCOCCO)cc1`, in data set [1], the IC50 was 370 µM.

With `O=Cc1ccc(OCCO)cc1`, the IC50 in data set [1] was 2550 µM.

As to `O=Cc1ccc(OCCOP(=O)(O)O)cc1`, in data set [1], the IC50 came out at 820 µM.

As for `COCCOCCOc1ccc(C=O)cc1`, in data set [1], the IC50 was 900 µM.

As to `COP(=O)(OC)OCCOc1ccc(C=O)cc1`, the Activity entry in data set [3] is “Non-toxic”. Also, the IC50 in data set [1] came to 59 µM. For the same compound, the Ki in data set [2] is 36.8 µM.

Consider `CCCCOCCOc1ccc(C=O)cc1`, for which, in data set [1], the IC50 was found to be 3260 µM.

On to `COCCCCOc1ccc(C=O)cc1`, for which the IC50 in data set [1] was found to be 620 µM.

With `CCOP(=O)(OCC)OCCOc1ccc(C=O)cc1`, the IC50 in data set [1] came out at 550 µM.

For the compound `O=Cc1ccc(OCC(O)CO)cc1` (stereo not drawn), in data set [1], the IC50 is 1260 µM.

As for `COCCOc1ccc(C=O)cc1`, in data set [1], the IC50 is 660 µM.
